Laboratory results: ChEMBL document CHEMBL2150886, “Synthesis of [3β-acetoxy-urs-12-en-28-oyl]-1-monoglyceride and investigation on its anti tumor effects against BGC-823” (Bioorg Med Chem, 2011)
pIC50: −log10 of the molar value. Calls of active or inactive are those of the source. No cut-off for these calls is given here.

Tests used:
[1] = tested on: Mus musculus; experiment: Toxicity in human BGC823 cells xenografted nude mouse assessed as body weight changes at 6 mg/kg, iv treated on day 1 post tumor implant (reference value: 19.69 +/- 1.21 grams); assay type: organism-based, BGC-823; parameters: dose 6 mg/kg, route intravenous; details: in vivo
[2] = tested on: BGC-823; experiment: Cell cycle arrest in human BGC823 cells assessed as accumulation of cells at subG0/G1 phase at 40 uM incubated for 24 to 72 hrs by propidium iodide staining based flow cytometry (Rvb= 0.66%); assay type: functional
[3] = tested on: BGC-823; experiment: Induction of apoptosis in human BGC823 cells assessed as necrotic damaged cell population at 40 uM by annexinV/propidium iodide staining (reference value: 0.5%; assay type: functional
[4] = tested on: BGC-823; experiment: Induction of cell shrinkage in human BGC823 cells at 30 uM incubated for 48 hrs by MTT assay; assay type: functional, cell-based
[5] = tested on: BGC-823; experiment: Induction of apoptosis in human BGC823 cells assessed as early apoptotic cell population at 30 uM by annexinV/propidium iodide staining (reference value: 1.9%); assay type: functional
[6] = tested on: BGC-823; experiment: Cytotoxicity against human BGC823 cells by MTT assay; assay type: functional, cell-based
Procedure, shortened: (§1)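 Cells were grown in RPMI-1640 with 10% heat-inactivated FCS at 37 °C under 5% CO₂, seeded at 5 × 10³ per well and left 24 h. Compounds in DMSO were diluted in medium to 0.5% final DMSO; controls received 0.5% DMSO. Exposure was 24–72 h, followed by MTT for 4 h, formazan dissolved in DMSO, and A570. Six wells per sample; IC₅₀ taken at 50% inhibition; ≥3 repeats.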

[7] = tested on: Mus musculus; experiment: Toxicity in human BGC823 cells xenografted nude mouse assessed as body weight changes at 30 mg/kg, iv treated 2 times on day 1 and day 4 post tumor implant (reference value: 20.58 +/- 1.35 grams); assay type: organism-based, BGC-823; parameters: dose 30 mg/kg, route intravenous; details: in vivo
Procedure, shortened: (§2)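 Nude mice (male, 5 weeks, 18–22 g) carried subcutaneous BGC-823 xenografts from 1 × 10⁷ cells. Dosing started at about 200 mm³ tumour volume, with eight mice per group. Each dose was 0.2 mL given iv; the saline control received 0.9% saline. Body weight was recorded on days 1, 4, 7, 10, 13 and 16 of treatment and reported as mean ± SD, n = 8.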

[8] = tested on: BGC-823; experiment: Cell cycle arrest in human BGC823 cells assessed as accumulation of cells at subG0/G1 phase at 20 uM incubated for 48 hrs by propidium iodide staining based flow cytometry (Rvb= 0.66%); assay type: functional
Procedure, shortened: (§3)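 BGC-823 cells were exposed to 20 µM for 24, 48 or 72 h, or to 10, 20 or 40 µM for 48 h. About 10⁶ cells were harvested and stained with propidium iodide using a cell cycle kit, then analysed by flow cytometry. Percentages were read for sub-G0/G1, G0/G1, S and G2/M. Each experiment was run at least three times; mean ± SD.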

[9] = tested on: HepG2; experiment: Cytotoxicity against human HepG2 cells incubated for 48 hrs by MTT assay; assay type: functional, cell-based; details: HepG2, 48 h; procedure, shortened: as §1
[10] = tested on: BGC-823; experiment: Induction of apoptosis in human BGC823 cells assessed as late apoptotic cell population at 10 uM by annexinV/propidium iodide staining (reference value: 2.1%); assay type: functional
[11] = tested on: BGC-823; experiment: Reduction in survivin protein expression in human BGC823 cells at 10 uM incubated for 48 hrs by Western blotting; assay type: functional
Procedure, shortened: (§4)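 BGC-823 cells were treated with 10, 20 or 40 µM for 48 h, detached with trypsin/EDTA, and more than 10⁶ cells were lysed. Protein was quantified by Bradford, and 150–200 µg per lane was run on 12.5% SDS-PAGE and transferred to PVDF. Antibodies: Survivin 1:1000, Bcl-2 1:200, β-actin 1:1000; HRP secondary 1 h; ECL detection. Expression was quantified relative to control.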

[12] = tested on: BGC-823; experiment: Cell cycle arrest in human BGC823 cells assessed as accumulation of cells at subG0/G1 phase at 20 uM incubated for 24 hrs by propidium iodide staining based flow cytometry (Rvb= 0.66%); assay type: functional; procedure, shortened: as §3
[13] = tested on: BGC-823; experiment: Antitumor activity against human BGC823 cells xenografted in nude mouse assessed as reduction in tumor volume at 6 mg/kg, iv dosed 5 times; assay type: functional; parameters: scale not given: the % may be the effect or the level left
Procedure, shortened: (§5)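 Male nude mice (5 weeks, 18–22 g) inoculated subcutaneously with 1 × 10⁷ BGC-823 cells. At about 200 mm³ tumours, animals were randomised into four groups of eight. Each received 0.2 mL iv by tail vein; controls got 0.9% saline. Tumour volume was measured daily as 0.5 × length × width²; tumours were weighed at the end. Values are mean ± SD, n = 8.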

[14] = tested on: BGC-823; experiment: Induction of apoptosis in human BGC823 cells assessed as increase in caspase 3 activity at 20 uM incubated for 48 hrs relative to untreated control; assay type: functional
Procedure, shortened: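 BGC-823 cells were exposed to 0, 10 or 20 µM for 48 h, detached with trypsin/EDTA and washed in cold PBS. About 10⁶ cells were lysed, and the lysate was incubated 1 h with Ac-DEVD-pNA, with cleavage read at 405 nm. Activity was normalised to Bradford protein and expressed relative to the untreated control. Mean ± SD of three independent experiments.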

[15] = tested on: BGC-823; experiment: Induction of apoptosis in human BGC823 cells assessed as late apoptotic cell population at 20 uM by annexinV/propidium iodide staining (reference value: 2.1%); assay type: functional
[16] = tested on: BGC-823; experiment: Reduction in survivin protein expression in human BGC823 cells at 20 uM incubated for 48 hrs by Western blotting; assay type: functional; procedure, shortened: as §4
[17] = tested on: HT-29; experiment: Cytotoxicity against human HT-29 cells incubated for 48 hrs by MTT assay; assay type: functional, cell-based; details: HT-29, 48 h; procedure, shortened: as §1
[18] = tested on: BGC-823; experiment: Antitumor activity against human BGC823 cells xenografted in nude mouse assessed as reduction in tumor volume at 30 mg/kg, iv dosed 5 times; assay type: functional; parameters: scale not given: the % may be the effect or the level left; procedure, shortened: as §5
[19] = tested on: Mus musculus; experiment: Toxicity in human BGC823 cells xenografted nude mouse assessed as body weight changes at 30 mg/kg, iv treated 5 times on day 1, 4, 7, 10 and day 13 post tumor implant (reference value: 20.21 +/- 1.83 grams); assay type: organism-based, BGC-823; parameters: dose 30 mg/kg, route intravenous; details: in vivo; procedure, shortened: as §2
[20] = tested on: BGC-823; experiment: Induction of apoptosis in human BGC823 cells assessed as necrotic damaged cell population at 20 uM by annexinV/propidium iodide staining (reference value: 0.5%; assay type: functional
[21] = tested on: BGC-823; experiment: Cell cycle arrest in human BGC823 cells assessed as accumulation of cells at subG0/G1 phase at 40 uM incubated by propidium iodide staining based flow cytometry (Rvb= 0.66%); assay type: functional; details: TDE = time-dependent effect; procedure, shortened: as §3
[22] = tested on: BGC-823; experiment: Reduction in BCL-2 protein expression in human BGC823 cells at 1o to 40 uM incubated for 48 hrs by Western blotting; assay type: functional, cell-based; procedure, shortened: as §4
[23] = tested on: Mus musculus; experiment: Toxicity in human BGC823 cells xenografted nude mouse assessed as body weight changes at 30 mg/kg, iv treated on day 1 post tumor implant (reference value: 19.69 +/- 1.21 grams); assay type: organism-based, BGC-823; parameters: dose 30 mg/kg, route intravenous; details: in vivo; procedure, shortened: as §2
[24] = tested on: Mus musculus; experiment: Toxicity in human BGC823 cells xenografted nude mouse assessed as body weight changes at 6 mg/kg, iv treated 2 times on day 1 and day 4 post tumor implant (reference value: 20.58 +/- 1.35 grams); assay type: organism-based, BGC-823; parameters: dose 6 mg/kg, route intravenous; details: in vivo; procedure, shortened: as §2
[25] = tested on: BGC-823; experiment: Induction of apoptosis in human BGC823 cells assessed as necrotic damaged cell population at 30 uM by annexinV/propidium iodide staining (reference value: 0.5%; assay type: functional
[26] = tested on: BGC-823; experiment: Induction of apoptosis in human BGC823 cells assessed as early apoptotic cell population at 10 uM by annexinV/propidium iodide staining (reference value: 1.9%); assay type: functional

CC(=O)O[C@H]1CC[C@]2(C)[C@H]3CC=C4[C@@H]5[C@@H](C)[C@H](C)CC[C@]5(C(=O)OCC(O)CO)CC[C@@]4(C)[C@]3(C)CC[C@H]2C1(C)C (stereo partly specified)
Activity [1]: 19.21 g | Activity [2]: 96.13% | Activity [3]: 2.3% | Activity [4]: Active | Activity [5]: 45.1% | pIC50 [6]: 4.81 | Activity [7]: 19.61 g | Activity [8]: 7.91% | pIC50 [9]: 4.56 | Activity [10]: 2.6% | Activity [11]: 37.6% | Activity [12]: 3.71% | Activity [13]: 29.3% | fold change (FC) [14]: 3.65 | Activity [15]: 2.3% | Activity [16]: 43.1% | pIC50 [17]: 4.73 | Activity [18]: 41.9% | Activity [19]: 19.69 g | Activity [20]: 0.1% | Activity [21]: tde | Activity [22]: Active | Activity [23]: 19.26 g | Activity [24]: 20.66 g | Activity [25]: 6.5% | Activity [26]: 4.5%
